For orientation: IC50 means the concentration needed to halve the response being measured.

These results are taken from ChEMBL document CHEMBL4406881, “Design, synthesis and biological evaluation of benzoylacrylic acid shikonin ester derivatives as irreversible dual inhibitors of tubulin and EGFR” (Bioorg Med Chem, 2019).

Test [1] relates to A549. Description: Induction of apoptosis in human A549 cells assessed as PARP cleavage expression at 2 to 8 uM after 24 hrs by Western blot analysis. Type of test: functional, cell-based. The gist of the method:
(§1)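 Western blot of A549 cells treated for 24 h. Lysates in RIPA buffer were run on SDS-PAGE and transferred to PVDF. Primary antibody at 1:1000 overnight at 4 °C, secondary antibody at 1:3000-1:5000 for 1 h, ECL detection. Densitometry was normalised to GAPDH; mean ± S.E.M. from three independent experiments.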
On the technique in general: Immunoblotting shows a protein as a band on a membrane.

Test [2] concerns A549. Put plainly: Cell cycle arrest in human A549 cells assessed as accumulation at S phase at 8 uM after 24 hrs by RNAse A/ PI staining based flow cytometric analysis (reference value: 17.23%). The test is classed as functional. The method, boiled down: (§2)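 A549 cells at 5.0×10^4 per well were grown 12 h at 37 °C. Treatment was 0, 2, 4 or 8 µM for 24 h, or 8 µM for 0, 12, 24 or 36 h. Cells were fixed in 70% ethanol at −20 °C for at least 12 h, then stained in PBS with 0.1 mg/mL RNase A and 5 µg/mL PI. At least 10,000 events per sample were collected by flow cytometry to give G0/G1, S and G2/M percentages.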
In general terms: In flow cytometry, cells or beads pass a laser one at a time.

Test [3] relates to A549. Put plainly: Induction of apoptosis in human A549 cells assessed as caspase-3 cleavage expression at 2 to 8 uM after 24 hrs by Western blot analysis. The test is classed as functional, cell-based. The method, boiled down: as §1
Test [4] has as its system A549. Description: Cell cycle arrest in human A549 cells assessed as accumulation at S phase at 4 uM after 24 hrs by RNAse A/ PI staining based flow cytometric analysis (reference value: 17.23%). The test is classed as functional. The gist of the method:
as §2

Test [5] deals with A549. Description: Cell cycle arrest in human A549 cells assessed as accumulation at G1 phase at 8 uM after 36 hrs by RNAse A/ PI staining based flow cytometric analysis (reference value: 67.69%). The test is classed as functional. The gist of the method: as §2
For test [6], the system named is A549. Description: Induction of apoptosis in human A549 cells assessed as viable cells at 8 uM after 24 hrs by Annexin-V/PI staining based flow cytometry analysis (reference value: 88.4%). Type of test: functional. The following applies: A549, 24 h, read-out: Activity. The method, boiled down: (§3)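 A549 cells seeded overnight at 37 °C, 5% CO2, then exposed to 0, 2, 4, 8 or 12 µM for 24 h (dose series) or 8 µM for 0, 12, 24, 36 h (time series). Harvested, PBS-washed, stained with Annexin V-FITC and PI in binding buffer 15 min at room temperature in the dark, analysed by flow cytometry; three independent experiments.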

Test [7] concerns A549. Description: Induction of apoptosis in human A549 cells assessed as early apoptotic cells at 12 uM after 24 hrs by Annexin-V/PI staining based flow cytometry analysis (reference value: 1.15%). The test is classed as functional.
In test [8] the test system is A549. Put plainly: Induction of apoptosis in human A549 cells assessed as viable cells at 8 uM after 12 hrs by Annexin-V/PI staining based flow cytometry analysis (reference value: 88.4%). The settings on record: A549, 12 h, read-out: Activity. The test is classed as functional. The method, boiled down: as §3
For test [9], the system named is A549. Description: Cell cycle arrest in human A549 cells assessed as accumulation at G1 phase at 2 uM after 24 hrs by RNAse A/ PI staining based flow cytometric analysis (reference value: 73.30%). The test is classed as functional. The method, boiled down:
as §2

Test [10] has as its system A549. Description: Antiproliferative activity against human A549 cells assessed as reduction in cell viability after 24 hrs by MTT assay. Type of test: functional, cell-based. The settings on record: A549, 24 h.
The next test concerns NCI-H460. Description: Antiproliferative activity against human H460 cells assessed as reduction in cell viability after 24 hrs by MTT assay. The following applies: NCI-H460, 24 h. Type of test: functional, cell-based. The method, boiled down: (§4)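 MTT colorimetric assay. Cells in log phase in medium with 10% FBS were seeded at 10⁴ cells/well and left overnight at 37 °C, 5% CO₂ to reattach. Compounds were added at 0.1, 1, 10 and 100 μM in 10% FBS for 24 h. IC50 reported as mean ± SD of three independent experiments.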
In general terms: Formazan colour is commonly taken as a measure of viable cells.

The subject of another test is HeLa. Description: Antiproliferative activity against human HeLa cells assessed as reduction in cell viability after 24 hrs by MTT assay. Type of test: functional, cell-based. The method, boiled down:
as §4

Test [11] deals with A549. Put plainly: Induction of apoptosis in human A549 cells assessed as late apoptotic cells at 4 uM after 24 hrs by Annexin-V/PI staining based flow cytometry analysis (reference value: 5.69%). Type of test: functional.
Test [12] concerns A549. Put plainly: Induction of apoptosis in human A549 cells incubated for 24 hrs by Annexin-V/PI staining based flow cytometry analysis. The test is classed as functional, cell-based. The method, boiled down:
as §3

Test [13] addresses T1, Epidermal growth factor receptor (Homo sapiens, UniProt P00533). Put plainly: Potency index, ratio of shi-konin IC50 to compound IC50 for inhibition of C-terminal His-tagged N-terminal GST-tagged human EGFR (668 to 1210 residues) expressed in baculovirus infected Sf9 cells after 30 mins in presence of gamma-[32p-ATP] binding assay.
In test [14] the target is T1, Epidermal growth factor receptor. Put plainly: Inhibition of EGFR signalling in human A549 cells assessed as reduction in EGFR phosphorylation after 24 hrs by Western blot analysis. Type of test: cell-based. The gist of the method:
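A549 cells in 6-well plates were lysed in RIPA buffer with protease inhibitors on ice for 30 min and cleared at 4 °C. Protein was quantified by BCA, run on SDS-PAGE and transferred to PVDF. Membranes were blocked with milk, probed with primary antibody (1:1000) overnight at 4 °C, then secondary antibody (1:3000-1:5000) 1 h at RT. Detection by ECL; band densitometry normalised to GAPDH (β-actin also used). Three independent experiments.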

Test [15] deals with A549. Description: Induction of apoptosis in human A549 cells assessed as necrotic cells after at 8 uM 24 hrs by Annexin-V/PI staining based flow cytometry analysis (reference value: 2.98%). The test is classed as functional. The gist of the method:
as §3

For test [16], the system named is A549. Put plainly: Cell cycle arrest in human A549 cells assessed as downregulation of CDK2 expression at 2 to 8 uM by immunoblot analysis. The test is classed as functional, cell-based. The gist of the method:
(§5)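 A549 lysates in RIPA buffer with protease inhibitors were run on SDS-PAGE and blotted to PVDF. Membranes were probed overnight at 4 °C with primary antibody at 1:1000, then secondary antibody at 1:3000-1:5000 for 1 h, and detected by ECL. Band intensity was normalised to GAPDH. Results are mean ± S.E.M. from three independent experiments.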

The subject of test [17] is A549. Put plainly: Induction of apoptosis in human A549 cells assessed as low mitochondrial membrane potential at 12 uM after 12 hrs by JC-1 staining-based flow cytometric analysis (reference value: 6.3%). The test is classed as functional.
The subject of test [18] is A549. Put plainly: Induction of apoptosis in human A549 cells assessed as high mitochondrial membrane potential at 8 uM after 12 hrs by JC-1 staining-based flow cytometric analysis (reference value: 90.6%). Type of test: functional. The method, boiled down: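 JC-1 staining of A549 cells treated for 12 h. CCCP-treated wells, 20 min at 37 °C, served as positive control. Collected cells were incubated with JC-1 solution at 37 °C for 30 min, washed, and analysed by flow cytometry for the fraction with high ΔΨm and for PI-positive cells. Results are mean ± S.E.M. of three replicates.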

Test [19] concerns A549. Description: Cell cycle arrest in human A549 cells assessed as downregulation of cyclin A expression at 2 to 8 uM by immunoblot analysis. Type of test: functional, cell-based. The gist of the method: as §5
The subject of test [20] is A549. Description: Induction of apoptosis in human A549 cells assessed as viable cells at 12 uM after 24 hrs by Annexin-V/PI staining based flow cytometry analysis (reference value: 91.4%). Type of test: functional. The settings on record: A549, 24 h, read-out: Activity. The method, boiled down: as §3

SMILES strings stand for the structures. Calls of active or inactive are those of the source. The calls are words filed in the database; no cut-off is given here.

T1 sequence (P00533 whole entry, the tested form may be a part): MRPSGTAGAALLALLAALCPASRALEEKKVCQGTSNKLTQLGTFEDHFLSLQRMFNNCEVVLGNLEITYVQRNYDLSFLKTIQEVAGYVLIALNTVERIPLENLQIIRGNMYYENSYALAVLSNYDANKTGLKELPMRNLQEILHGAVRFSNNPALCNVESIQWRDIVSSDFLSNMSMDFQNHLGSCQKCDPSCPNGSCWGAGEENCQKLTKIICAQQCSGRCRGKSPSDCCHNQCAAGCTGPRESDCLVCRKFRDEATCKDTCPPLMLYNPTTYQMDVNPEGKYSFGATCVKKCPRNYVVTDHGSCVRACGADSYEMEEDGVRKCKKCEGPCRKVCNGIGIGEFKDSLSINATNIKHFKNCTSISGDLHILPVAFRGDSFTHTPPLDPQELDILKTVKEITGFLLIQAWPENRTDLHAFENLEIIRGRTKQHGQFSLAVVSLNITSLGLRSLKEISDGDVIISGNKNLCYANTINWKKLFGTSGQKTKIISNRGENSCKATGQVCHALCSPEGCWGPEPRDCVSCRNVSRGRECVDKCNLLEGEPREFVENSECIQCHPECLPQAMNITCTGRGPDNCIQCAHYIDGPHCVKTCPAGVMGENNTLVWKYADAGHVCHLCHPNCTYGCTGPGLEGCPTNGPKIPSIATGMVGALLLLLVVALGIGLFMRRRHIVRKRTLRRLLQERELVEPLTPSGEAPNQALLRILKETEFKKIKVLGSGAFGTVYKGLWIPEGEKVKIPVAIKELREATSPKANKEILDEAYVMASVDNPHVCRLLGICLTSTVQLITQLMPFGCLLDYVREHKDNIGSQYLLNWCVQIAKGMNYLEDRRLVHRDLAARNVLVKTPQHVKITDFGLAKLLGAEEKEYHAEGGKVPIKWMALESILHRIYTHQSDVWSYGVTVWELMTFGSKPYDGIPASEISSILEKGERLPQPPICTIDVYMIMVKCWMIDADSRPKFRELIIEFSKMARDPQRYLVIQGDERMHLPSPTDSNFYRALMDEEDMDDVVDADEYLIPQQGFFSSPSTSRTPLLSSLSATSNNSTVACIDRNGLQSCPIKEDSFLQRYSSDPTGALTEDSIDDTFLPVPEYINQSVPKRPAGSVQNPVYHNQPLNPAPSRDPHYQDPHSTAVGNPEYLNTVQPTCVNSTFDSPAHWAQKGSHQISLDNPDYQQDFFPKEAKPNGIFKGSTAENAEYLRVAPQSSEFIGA

Take `CC(C)=CC[C@@H](OC(=O)/C=C\C(=O)c1ccc(F)cc1)C1=CC(=O)c2c(O)ccc(O)c2C1=O`: the outcome with A549 [1], with A549 [3], in the test with A549 [16] and with A549 [19] was Active. The Activity is 19.66% in the test on A549 [2]; 19.8% in the test with A549 [4]; 30.88% in the test with A549 [5]; 42.6% in the test with A549 [7]; 61.67% in the test on A549 [9]; 10.6% with A549 [11]. The Activity result with A549 [12] is “Dose-dependent effect”; in the test with A549 [15], 3.72%; with A549 [17], 58.7%; with A549 [18], 55.8%. Also, the viability at 8 µM in the test on A549 [6] stood at 37.1%; in the test with A549 [8], 79%. Also, the half-inhibitory concentration (IC50) in the test on A549 [10] was 4.37 µM; with NCI-H460, 5.61 µM; in the test on HeLa, 7.93 µM. In test [13], the Ratio IC50 worked out at 6. Besides, the inhibition result in test [14] was “Dose-dependent effect”. In addition, in the test with A549 [20], the viability at 12 µM was found to be 15.1%.
